ABCB1 block: human ABCB1 inhibition, ABCG2 as counter-screen. P08183. CCRF-Adr cells, JC-1 efflux, flow cytometry. inhibition, % at 6.6 µM. 190,000 compounds, 0.067% hits; in the data active means inhibition above about 40%;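 further: 0% = vehicle and 100% = reference inhibitor; higher value means more JC-1 retained so stronger ABCB1 efflux block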
Efflux pump mplx: blocks antifungal efflux pumps in multiplex yeast assay; S. cerevisiae Candida pump triplex, Nile Red efflux; inhibition, % at 10 µM; 330,000 compounds, 0.44% hits;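 active means plate passing quality check with inhibition over a set limit, or well fluorescence over plate mean plus 4 SD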;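 further: Nile Red retained in pooled yeast measured as flow cytometry median fluorescence; 0% = buffer negative control and 100% = Enniatin B positive control; higher means more Nile Red kept so more efflux inhibition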
MEKK2mut PB1 HTS: signal of MEK5 binding to mutant human MEKK2 PB1 domain; bead flow cytometry, Alexa488-MEK5 binding to MEKK2 mutant; percent response, % at 10 µM; 290,000 compounds, 0.35% hits; in the data active means percent response above about 24%, passing the limit was not always enough
MEKK3 PB1 HTS: MEKK3-MEK5 PB1 interaction, increase or decrease. bead-based flow cytometry, Alexa488-MEK5 binding to MEKK3; actives lie on both sides; 0 = blocked by unlabeled MEK5, 100 = vehicle. binding response (% of control), % at 10 µM. 290,000 compounds, 1.4% hits. AID 1529;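 active means binding response more than 3 SD above or below the average of its plate-row segment, actives on both sides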;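 further: Alexa488 bead fluorescence after subtracting the streptavidin-only scavenger bead signal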
Target sequence (Q99759 whole entry, looked up): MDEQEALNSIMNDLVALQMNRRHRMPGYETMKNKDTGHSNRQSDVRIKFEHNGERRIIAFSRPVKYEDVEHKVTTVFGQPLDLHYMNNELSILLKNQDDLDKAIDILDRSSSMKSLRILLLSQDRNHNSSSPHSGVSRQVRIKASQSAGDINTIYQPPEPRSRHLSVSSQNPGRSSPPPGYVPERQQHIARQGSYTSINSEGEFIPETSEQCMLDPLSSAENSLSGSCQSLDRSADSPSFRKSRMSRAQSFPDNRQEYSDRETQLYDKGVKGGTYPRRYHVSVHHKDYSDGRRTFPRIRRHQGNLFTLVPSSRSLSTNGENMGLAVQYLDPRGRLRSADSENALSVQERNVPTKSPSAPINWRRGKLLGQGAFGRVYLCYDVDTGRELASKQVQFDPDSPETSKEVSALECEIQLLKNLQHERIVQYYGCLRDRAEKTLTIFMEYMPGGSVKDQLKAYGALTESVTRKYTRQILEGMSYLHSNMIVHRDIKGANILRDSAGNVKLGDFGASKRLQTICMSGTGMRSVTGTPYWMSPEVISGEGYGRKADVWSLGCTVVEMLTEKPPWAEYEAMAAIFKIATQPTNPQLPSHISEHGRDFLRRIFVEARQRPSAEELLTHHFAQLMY
ABCG2 inh: inhibitors of human ABCG2 transporter, ABCB1 counter-screen. AID 1325. 190,000 compounds, 0.1% hits. inhibition, % at 6.6 µM. IgMXP3 cells, JC-1 efflux, flow cytometry;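 active means inhibition above 80%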;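 further: 0% = DMSO and 100% = nicardipine control wells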
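System: two drug-resistant human cell lines, ABCG2 and ABCB1; controls: nicardipine high and DMSO low controls; times: 10 min exposure at 25 °C with rotation, no wash; detection: flow cytometry of retained JC-1 fluorescence; read-out basis: percent efflux inhibition, scaled nicardipine 100% to DMSO 0%; doses: one concentration, 6.6 µM final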
MEKK2wt PB1 HTS: raises or lowers MEK5 binding to wildtype human MEKK2 PB1 domain. Q9Y2U5. bead flow cytometry, Alexa488-MEK5 binding to MEKK2 WT; actives lie on both sides. binding response (% of control), % at 10 µM. 290,000 compounds, 1.1% hits. AID 1531; in the data active means binding response below about 67% or above about 130%
MEKK2wt confirm: raises or lowers MEK5 binding to wildtype human MEKK2, retest; shares compounds with MEKK3 PB1 HTS; bead flow cytometry, Alexa488-MEK5 binding to MEKK2 WT; actives lie on both sides; binding response (% of control), % at 10 µM; 5,900 compounds, 2.4% hits; AID 1892; in the data active means binding response below about 16% or above about 210%; inactive means in between
MEKK2mut confirm: signal of MEK5 binding to mutant human MEKK2, retest. shares compounds with MEKK3 PB1 HTS. bead flow cytometry, Alexa488-MEK5 binding to MEKK2 mutant. percent response, % at 10 µM. 5,900 compounds, 2% hits. AID 1893; in the data active means percent response mostly above about 71%, no sharp cut-off; inactive means mostly below about 38%;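 further: higher means compound restores mutant binding toward wildtype level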
MEKK3-MEK5 inh: confirmation of inhibitors of MEK5 binding to human MEKK3; bead flow cytometry, Alexa488-MEK5 binding to MEKK3; stronger effect = lower value; shares compounds with MEKK3 PB1 HTS; binding response (% of control), % at 10 µM; AID 1894; 5,900 compounds, 1.8% hits;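 active means binding response below 72% of control, or above a set upper limit, though filed actives all read lower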;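 further: 100% = DMSO only wells and 0% = binding blocked by excess unlabeled MEK5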
* = called active by the depositor; . = no result given; [ ] = remark or other dose. Rows were chosen to be rich in hits. Some 2.5% of all compounds tested hit in one or more screens of this group.

SMILES	ABCB1 block	Efflux pump mplx	MEKK2mut PB1 HTS	MEKK3 PB1 HTS	ABCG2 inh	MEKK2wt PB1 HTS	MEKK2wt confirm	MEKK2mut confirm	MEKK3-MEK5 inh
COc1ccc(/C=C(/C#N)C(=O)Nc2cccnc2)cc1OC	-1.5	0.1	5.0	111.0	19.9	111.0	.	.	.
COc1ccc(-c2nc(/C=C3\C(C)=Nc4ccccc43)c(O)o2)cc1	1.1	0.0	-3.0	101.0	0.3	99.0	.	.	.
O=C1NC(Cc2ccccc2)c2nc3cc(Cl)ccc3c(=O)n2-c2ccccc21 (stereo not drawn)	.	-0.2	.	.	.	.	.	.	.
COc1ccc(NC(=O)C(c2cc3c(cc2[N+](=O)[O-])OCO3)N2CCN(C=O)CC2)cc1 (stereo not drawn)	1.7	-0.1	-12.0	2.0*[inhibitor]	3.8	3.0*[inhibitor]	101.0	6.0	104.0
CC1(C)CC(=O)c2c(O)cc(OCc3ccc(Br)cc3)cc2O1	0.6	0.0	2.0	101.0	2.1	104.0	.	.	.
COc1ccc(C[C@H]2CN3C(=NC[C@@H]3Cc3ccccc3)N2CCNC(=O)c2ccc(C)c(Br)c2)cc1	1.0	0.0	132.0*	109.0	3.6	271.0*	200.0	56.0	102.0
Cc1ccc2nc(N/C(=N/S(=O)(=O)c3cccs3)c3ccccc3Cl)sc2c1	0.5	-0.2	-4.0	105.0	0.3	99.0	.	.	.
Cc1ccc2nc(Cl)c(C3CC(c4ccco4)=NN3C(=O)CCCC(=O)O)cc2c1 (stereo not drawn)	.	-0.1	-1.0	99.0	.	93.0	.	.	.
COc1cccc(CNS(=O)(=O)c2ccc(S(=O)(=O)N3CCCC3)cc2)c1	1.0	-0.1	454.0*	112.0	6.3	601.0*	102.0	1.0	104.0
COc1ccccc1Nc1nnc(SCc2cc(=O)n3cc(C)ccc3n2)s1	1.6	0.1	1.0	142.0*	5.6	111.0	90.0	-10.0	92.0
O=C(Nc1nncs1)c1ccc(S(=O)(=O)c2ccccc2)cc1	0.5	0.0	6.0	123.0*	4.3	119.0	105.0	0.0	107.0
Cc1ccc2[nH]c(=O)c(CN(Cc3cccnc3)Cc3nnnn3CC3CCCO3)cc2c1 (stereo not drawn)	.	0.1	32.0	135.0*	.	121.0	106.0	4.0	106.0
Clc1ccc(-c2nnc(CCc3ccccc3)o2)c(Cl)c1	0.1	0.1	-12.0	55.0*[inhibitor]	1.1	62.0	102.0	-4.0	99.0
O=P(CCCO)(Cc1ccccc1)Cc1ccccc1	.	0.1	1.0	98.0	.	105.0	.	.	.
COc1ccccc1C(=O)Nc1ccc(S(=O)(=O)N2CCOCC2)cc1	0.7	-0.1	24.0*	107.0	7.0	103.0	97.0	1.0	105.0
Cc1c(C(=O)OCC(=O)Nc2ccc(C(N)=O)cc2)cccc1[N+](=O)[O-]	0.6	0.0	1.0	102.0	2.7	100.0	.	.	.
Cc1ccc(C)c(N2CCN(C(=O)c3cc(S(=O)(=O)N4CCCC4)cn3C)CC2)c1	.	0.0	-32.0	2.0*[inhibitor]	.	0.0*[inhibitor]	101.0	3.0	101.0
COc1ccc2[nH]cc(CCNC(=O)CCC3CCCCC3)c2c1	.	0.1	-1.0	102.0	.	99.0	.	.	.
COc1cccc(C2C3=C(CC(C)(C)CC3=O)OC(N)=C2[N+](=O)[O-])c1 (stereo not drawn)	0.1	-0.2	2.0	99.0	0.3	105.0	.	.	.
C=CCSc1nc(-c2ccccc2)c(C#N)c(=O)[nH]1	-0.5	-0.2	5.0	103.0	-0.1	105.0	.	.	.
CCCCn1c(SCC(=O)Nc2nc(C)cs2)nnc1-c1cccnc1	1.4	.	-41.0	1.0*[inhibitor]	5.7	1.0*[inhibitor]	110.0	14.0	107.0
CSc1ccccc1NC(=O)CN(C)CC(=O)Nc1cc(C)ccc1C	1.0	-0.1	-2.0	68.0*[inhibitor]	2.9	96.0	99.0	-13.0	99.0
Cn1cnnc1Sc1ccc(C(=O)OCC(=O)Nc2ccccc2)cc1[N+](=O)[O-]	1.0	-0.3	3.0	102.0	10.8	100.0	.	.	.
CCN(CC)CC#CCC(O)(c1ccccc1)C1CCCC1 (stereo not drawn)	0.1	-0.2	-2.0	95.0	-0.6	46.0*[inhibitor]	116.0	4.0	106.0
CN(c1ccccc1)c1nc(N2CCCC2)nc(-n2ccnc2)n1	0.1	0.1	15.0	116.0	0.3	134.0*	104.0	1.0	102.0
SMILES	ABCB1 block	Efflux pump mplx	MEKK2mut PB1 HTS	MEKK3 PB1 HTS	ABCG2 inh	MEKK2wt PB1 HTS	MEKK2wt confirm	MEKK2mut confirm	MEKK3-MEK5 inh
COc1ccccc1NC(=O)CN1CCC(n2c(C)nc3cc(F)ccc32)CC1	3.2	0.5	-16.0	2.0*[inhibitor]	7.4	2.0*[inhibitor]	106.0	5.0	106.0
Cc1[nH]c2ccccc2c1C(=O)CSC(=S)N1CCCCC1	0.3	0.1	-1.0	113.0	4.4	96.0	.	.	.
CC(=O)c1ccc(Sc2nnc(C)s2)c([N+](=O)[O-])c1	0.5	0.1	-5.0	99.0	11.2	102.0	.	.	.
O=C(CN1C(=O)c2cccc([N+](=O)[O-])c2C1=O)N1CCN(c2ccc(F)cc2)CC1	3.5	0.0	-17.0	47.0*[inhibitor]	2.2	53.0	102.0	5.0	106.0
Cc1cccc(N2C(=O)CC(N3CCN(c4ccccn4)CC3)C2=O)c1 (stereo not drawn)	0.3	0.1	5.0	105.0	0.9	93.0	.	.	.
CCOC(=O)/C(C#N)=C1\SS/C(=C(/C#N)C(=O)OCC)S1	.	-0.1	2.0	119.0	.	116.0	.	.	.
Cc1cccc(NC(=O)c2cc[n+]([O-])cc2)c1C	.	0.0	-5.0	100.0	.	96.0	.	.	.
Cn1c(SCC#N)nc2ccccc2c1=O	.	-0.1	29.0	128.0*	.	116.0	96.0	-12.0	99.0
COc1cc(C(C(=O)NC(C)(C)C)N(Cc2ccc3c(c2)OCO3)C(=O)c2cnccn2)cc(OC)c1OC (stereo not drawn)	0.4	0.0	-14.0	40.0*[inhibitor]	1.0	58.0	101.0	-2.0	100.0
COc1cc(/C=N/N=C(N)N)ccc1OCc1ccccc1Cl	0.4	0.1	35.0	117.0	5.1	229.0*	189.0	41.0	101.0
Cn1cc(C=O)c2cc(F)ccc21	0.1	0.1	-10.0	100.0	0.2	90.0	.	.	.
CC(C)NC(=S)NNc1ncnc2sc3c(c12)CC(C)(C)OC3	.	0.0	.	.	.	.	.	.	.
Oc1c(C=Nc2cccc3cccnc23)sc2ccccc12	11.3	0.0	-14.0	82.0	15.9	50.0*[inhibitor]	62.0	-24.0	89.0

Screening data: PubChem BioAssay, NMMLSC
